# An excerpt weighted towards active compounds, which were near 2.2% of everything screened.
# NR2E3 ag-1: inhibitors of NR2E3-RetCOR corepressor binding, primary screen, NR2E3 agonist project, biochemical, TR-FRET, GST-NR2E3, biotin-RetCOR; Photoreceptor-specific nuclear receptor (Homo sapiens), Q9Y5X4; 1536-well; inhibition of corepressor binding, % at 4.78 µM; 320,000 compounds, 0.12% hits;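 active means percent inhibition above the cutoff of mean plus 3 SD of all tested compounds, set per screening campaign, cut at about 20% in these data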;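 further: 0% = DMSO wells and 100% = biotin wells as full block of FRET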
# Target sequence (Q9Y5X4 whole entry, looked up): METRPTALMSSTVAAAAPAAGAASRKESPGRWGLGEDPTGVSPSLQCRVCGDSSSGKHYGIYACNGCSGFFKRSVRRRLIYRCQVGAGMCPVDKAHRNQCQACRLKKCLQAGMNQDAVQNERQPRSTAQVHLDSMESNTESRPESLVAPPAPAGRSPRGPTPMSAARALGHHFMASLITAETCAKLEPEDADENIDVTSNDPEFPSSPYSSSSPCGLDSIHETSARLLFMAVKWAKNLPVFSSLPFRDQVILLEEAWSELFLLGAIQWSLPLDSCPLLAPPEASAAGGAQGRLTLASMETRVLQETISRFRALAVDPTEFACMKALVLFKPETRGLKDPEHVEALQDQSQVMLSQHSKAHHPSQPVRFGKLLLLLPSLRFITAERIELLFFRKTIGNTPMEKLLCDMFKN
#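 System: GST-tagged NR2E3 plus biotinylated RetCOR corepressor; Buffer or medium: pH 7.5 Tris-based buffer; Probe or stimulus: RetCOR corepressor, biotinylated, 7 nM; Doses: compound at 4.8 µM, single dose; Schedule: 5 h incubation at 4 °C; Technique: time-resolved FRET; Evaluation: percent inhibition of TR-FRET ratio; Replication: one well per compound, singlicate testing.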
# FXN GAA850 act: FXN promoter activators, primary screen, cell-based, luciferase luminescence, HEK293 lucGAA850 | HEK293 lucGAA850 FXN promoter luciferase reporter, 24 h; percent of 10 µM SAHA response | activation, % at 6 µM | 360,000 compounds, 0.56% hits;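 active means activation above the average of all compounds screened plus 3 SD, cutoff fixed separately per campaign, cut at about 7.5% in these data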;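 further: 0% = DMSO wells and 100% = 10 µM SAHA wells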
# NR2E3 ag-2: NR2E3 agonists in two-hybrid cells, primary screen, cell-based, luminescence, CHO-S, Gal4-NCOR/VP16-NR2E3. Photoreceptor-specific nuclear receptor (Homo sapiens), Q9Y5X4. luciferase. inhibition of corepressor binding, % at 3.98 µM. 360,000 compounds, 0.35% hits. AID 602229, 2012;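 active means inhibition above the mean of all tested compounds plus 3 SD, cut at about 70% in these data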;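 further: 0% = DMSO with NR2E3 transfected cells and 100% = cells lacking NR2E3 construct; higher means lower luciferase signal from less NR2E3 corepressor binding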
# GalR3 antag: GalR3 antagonists in HEK293 cells, primary screen, cell-based, fluorescence readout. Galanin receptor type 3 (Homo sapiens), O60755. HEK293 GalR3-CNG cAMP membrane potential fluorescence; galR3 body fused to GalR1 C-terminus. inhibition, % at 3 µM. 360,000 compounds, 0.44% hits;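 active means inhibition above the screen-wide average plus 3 SD, cut at about 13% in these data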;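 further: forskolin and galanin both at EC90 stimulate the cells; cAMP rise reported by CNG channel membrane potential dye signal; 0% = forskolin plus galanin with DMSO and 100% = forskolin alone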
# Target sequence (O60755 1-299 limits assumed): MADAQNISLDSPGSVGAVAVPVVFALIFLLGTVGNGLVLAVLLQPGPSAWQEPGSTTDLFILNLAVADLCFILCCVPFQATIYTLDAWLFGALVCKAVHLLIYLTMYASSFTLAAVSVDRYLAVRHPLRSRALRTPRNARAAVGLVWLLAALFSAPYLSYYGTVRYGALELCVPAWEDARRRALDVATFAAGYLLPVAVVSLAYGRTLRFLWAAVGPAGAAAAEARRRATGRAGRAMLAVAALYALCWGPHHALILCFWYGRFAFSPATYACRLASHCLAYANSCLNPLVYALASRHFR
# HIV Env fusion: inhibitors of HIV-1 Env-driven cell-cell fusion, primary screen, HeLa-JRFL effector, CEM21 target cells, luciferase. 360,000 compounds, 1.1% hits. inhibition, % at 12.3 µM;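 active means mean replicate inhibition score of at least 50 and every replicate individually at or above 50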;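 further: 0% = plate neutral controls and 100% = maraviroc near 300 nM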
# V-ATPase pH: regulators of yeast V-ATPase proton pumping, primary screen, pHLuorin cytosolic pH fluorescence. AID 504577, 2011. 350,000 compounds, 0.37% hits. S. cerevisiae. response, % at 10 µM; in the data active means response mostly above about 7.3%, no sharp cut-off; inactive means mostly below about 5.4%; further: actives read high
# * marks the source's active call; other numbers are inactive results; x = not tested or not shown; [ ] = another dose, or the depositor's remark.
SMILES,NR2E3 ag-1,FXN GAA850 act,NR2E3 ag-2,GalR3 antag,HIV Env fusion,V-ATPase pH
COc1ccc(N2CCN(C(=O)C3CCN(S(=O)(=O)c4ccccc4)CC3)CC2)cc1,-0.7,1.7,-7.6,-2.9,-0.2,4.5
COCC(=O)N(Cc1ccccc1)c1ccccn1,2.5,-0.8,-3.0,-1.8,12.0,-0.5
Cc1ccc(S(=O)(=O)N[C@@H]2CC[C@H](CC(=O)NCc3ccccc3F)O[C@H]2CO)cc1,x,x,x,x,2.5[16.7 µM],x
CN(C)/C=N/c1sccc1C(N)=O,1.8,0.6,-3.4,-2.4,-19.2,16.4*
CC(=O)Nc1ccc(S(=O)(=O)Nc2nc3cc4c(cc3nc2Cl)OCCO4)cc1,19.0,-0.8,-22.7,-3.7,13.3,-3.7
Cc1cc(C)c(S(=O)(=O)N2CCN=C2c2ccccc2)cc1C,1.2,0.1,-1.7,4.5,81.5*,-1.5
C[C@@H]1CN([C@@H](C)CO)C(=O)c2cc(NC(=O)c3ccccc3)ccc2O[C@@H](C)CCCCO[C@H]1CN(C)CC1CCCCC1,x,x,x,x,62.5*[16.7 µM],x
COc1ccc(CN(C)C[C@@H]2OCCCC[C@@H](C)Oc3ccc(NC(=O)Nc4ccc(C(F)(F)F)cc4)cc3C(=O)N([C@@H](C)CO)C[C@H]2C)cc1,x,x,x,x,58.4*[16.7 µM],x
Cc1ccc(CNC(=O)c2ccc3c(=O)c(O)c(-c4ccc(C)cc4)[nH]c3c2)cc1,0.5,-6.1,-36.1,-5.3,56.6*,-0.9
C[C@@H]1CN([C@H](C)CO)C(=O)c2cc(NC(=O)Nc3cccc4ccccc34)ccc2O[C@@H]1CN(C)Cc1ccc(C(F)(F)F)cc1,x,x,x,x,73.6*[16.7 µM],x
COc1ccc(OC)c(N(CC(=O)N2CCN(Cc3ccccc3)CC2)S(C)(=O)=O)c1,2.0,1.0,-16.4,-7.9,9.8,2.6
C=CC[C@H](CC(=O)N(CCO)Cc1ccccc1)C(=O)N[C@@H](C)COC(=O)[C@H](CC=C)CC(=O)OC(C)(C)C,x,-3.5,-20.5,-1.1,-8.9,-6.3
CC(C)NC(=O)Nc1ccc2c(c1)C(=O)N([C@@H](C)CO)C[C@@H](C)[C@@H](CN(C)Cc1ccncc1)OCCCC[C@@H](C)O2,x,x,x,x,13.3[16.7 µM],x
CN1C(=O)c2cc(NC(=O)c3ccno3)ccc2OC[C@H]2O[C@@H](CC(=O)Nc3ccccc3)CC[C@@H]21,x,x,x,x,-16.5[16.7 µM],x
C[C@@]12C(=O)N(c3cccc(Cl)c3)C(=O)N1[C@H](c1ccc(Cl)cc1)[C@@H]1C(=O)N(C3CCCCC3)C(=O)[C@@H]12,2.6,7.3,15.0,-5.4,102.8*,-0.4
CCCCOc1ccc(C(=O)NCCc2ccccc2)cc1,4.9,4.5,-139.3,-5.1,-64.1,0.1
CN(C)S(=O)(=O)c1ccc(N2CCCC2)c(C(=O)NCC2CCCCC2)c1,4.0,2.7,-28.6,-9.2,24.4,-2.0
COc1ccc2c(C)c(Cl)c(=O)oc2c1,-2.2,0.3,-2.3,-3.9,x,-1.8
N/C(=N\OC(=O)c1ccccc1)c1ccccn1,4.3,-1.4,-131.7,-1.4,-14.6,5.1
CO[C@@H]1CN(C)C(=O)c2ccc(NC(=O)NC3CCCCC3)cc2OC[C@@H](C)N(CC2CCOCC2)C[C@H]1C,x,x,x,x,-32.7[16.7 µM],x
CO[C@@]12[C@@H]3N[C@@H]3CN1C1=C(C(=O)C(N)=C(C)C1=O)[C@@H]2COC(N)=O,x,-7.4,1.0,-1.5,62.6*,4.1
C[C@@H]1CN([C@H](C)CO)C(=O)c2cc(NC(=O)Nc3ccccc3)ccc2O[C@@H](C)CCCCO[C@H]1CN(C)Cc1ccncc1,x,x,x,x,7.4[16.7 µM],x
CCCCc1ccc(N/C(N)=N/c2nc(C)cc(C)n2)cc1,-0.3,-3.4,44.4,40.7*,13.3,0.1
O=C(Nc1ccc2c(c1)OCCO2)C1CC1c1ccccc1 (stereo not drawn),3.2,0.1,-24.8,1.1,-38.2,-2.1
COC(=O)C(Nc1nccs1)(OC)C(F)(F)F (stereo not drawn),3.0,-2.1,3.5,-4.2,23.0,17.4*
SMILES,NR2E3 ag-1,FXN GAA850 act,NR2E3 ag-2,GalR3 antag,HIV Env fusion,V-ATPase pH
CNC[C@H]1Oc2c(NS(=O)(=O)c3cn(C)cn3)cccc2C(=O)N([C@H](C)CO)C[C@@H]1C,x,x,x,x,12.8[16.7 µM],x
Cc1cc(O)c2c(c1O)C(=O)[C@]13C(=C2O)C(=O)[C@@H]2[C@@H](O)[C@H]1[C@@H]1[C@H](O)[C@H]3C(=O)C3=C(O)c4c(O)cc(C)c(O)c4C(=O)[C@]312,x,-11.2,101.1*,x,x,3.3
Nc1nc(SCc2ccccc2Cl)nc2nc3c(cc12)CCCC3,4.3,4.2,-6.6,-9.9,13.0,-1.3
CCOc1ccc(N2CC(NS(=O)(=O)c3cccs3)CC2=O)cc1 (stereo not drawn),-1.8,-1.5,14.1,-1.4,55.8*,-2.0
CCN1C=CC(=C2C(=O)c3ccccc3C2=O)C=C1,1.4,-13.5,17.6,-1.7,73.2*,0.0
C[C@H]1CN([C@@H](C)CO)C(=O)c2ccccc2-c2ccccc2CO[C@@H]1CN(C)C(=O)c1ccc(F)cc1,x,x,x,x,-8.8[16.7 µM],x
COc1ccc(S(=O)(=O)Nc2ccc3c(c2)C(=O)N([C@@H](C)CO)C[C@H](C)[C@H](CN(C)C(=O)NC(C)C)OCCCC[C@@H](C)O3)cc1,x,x,x,x,67.5*[16.7 µM],x
C[C@H]1CCCCO[C@@H](CN(C)Cc2ccncc2)[C@@H](C)CN([C@@H](C)CO)C(=O)c2cc(N(C)C)ccc2O1,x,x,x,x,0.8[16.7 µM],x
COc1ccc(S(=O)(=O)Nc2ccc3c(c2)CC(=O)N([C@H](C)CO)C[C@H](C)[C@H](CN(C)S(=O)(=O)c2ccccc2)O3)cc1,x,x,x,x,83.6*[16.7 µM],x
CC1CCC(C(C)C)C(OC(=O)Cn2c(-c3ccc(F)cc3)[n+](C)c3ccccc32)C1 (stereo not drawn),-0.9,-5.7,-20.4,-8.6,65.5*,-2.1
C[C@H](O)C#Cc1cnc2c(c1)C(=O)N([C@H](C)CO)C[C@H](C)[C@@H](CN(C)Cc1ccc(-c3ccccc3)cc1)O2,x,x,x,x,12.5[16.7 µM],x
Cc1ccc(C(=O)O/N=C(\N)c2ccccn2)cc1,1.1,-5.1,-75.1,2.2,62.4*,1.1
Clc1ccc(-c2nc3ncccn3c2Cl)cc1,-2.6,13.4*,-82.6,x,x,4.1
CC(=O)Nc1ccc(S(=O)(=O)N2CCC(C(=O)c3ccc(Cl)cc3)CC2)cc1,1.9,1.6,27.5,-9.0,55.6*,0.4
CCOC(=O)c1c(NC(=O)CSc2nnc(-c3ccccc3)o2)sc(C(C)=O)c1C,0.8,0.4,-5.4,-4.7,-48.4,-3.0
Oc1ccc(C[C@H]2CN([C@@H](Cc3ccc(O)cc3)CN3CCC[C@@H]3CN3C(=S)NC[C@@H]3Cc3ccccc3)C(=S)N2CCc2ccccc2)cc1,x,x,4.5,0.6,-116.8,x
COC(=O)C(CC#Cc1ccc2c(c1)[C@]1(C(=O)N2)[C@H](C(=O)NC[C@H](O)c2ccccc2)[C@H]2C(=O)O[C@H](c3ccccc3)[C@H](c3ccccc3)N2[C@@H]1c1ccccc1OCCO)C(=O)OC,x,x,x,x,-17.8[16.7 µM],x

# Screening results from PubChem.
